ChEMBL document CHEMBL4350954, “Identification of Thienopyrimidine Scaffold as an Inhibitor of the ABC Transport Protein ABCC1 (MRP1) and Related Transporters Using a Combined Virtual Screening Approach” (J Med Chem, 2019)
pIC50: −log10 of the molar value.

How the values were obtained:
Assay type in all cases: cell-based
[1] = molecular target: T1, ABCG2 (BCRP) (Homo sapiens, UniProt Q9UNQ0); assay: Inhibition of ABCG2 (unknown origin) expressed in MDCK2 cells co-expressing BCRP (unknown origin) assessed as effect on pheophorbide A accumulation at 10 uM pre-incubated for 20 mins followed by pheophorbide A addition and measured after 120 mins by flow cytometric analysis relative to Ko143; conditions: probe pheophorbide A
T1 sequence (Q9UNQ0 whole entry): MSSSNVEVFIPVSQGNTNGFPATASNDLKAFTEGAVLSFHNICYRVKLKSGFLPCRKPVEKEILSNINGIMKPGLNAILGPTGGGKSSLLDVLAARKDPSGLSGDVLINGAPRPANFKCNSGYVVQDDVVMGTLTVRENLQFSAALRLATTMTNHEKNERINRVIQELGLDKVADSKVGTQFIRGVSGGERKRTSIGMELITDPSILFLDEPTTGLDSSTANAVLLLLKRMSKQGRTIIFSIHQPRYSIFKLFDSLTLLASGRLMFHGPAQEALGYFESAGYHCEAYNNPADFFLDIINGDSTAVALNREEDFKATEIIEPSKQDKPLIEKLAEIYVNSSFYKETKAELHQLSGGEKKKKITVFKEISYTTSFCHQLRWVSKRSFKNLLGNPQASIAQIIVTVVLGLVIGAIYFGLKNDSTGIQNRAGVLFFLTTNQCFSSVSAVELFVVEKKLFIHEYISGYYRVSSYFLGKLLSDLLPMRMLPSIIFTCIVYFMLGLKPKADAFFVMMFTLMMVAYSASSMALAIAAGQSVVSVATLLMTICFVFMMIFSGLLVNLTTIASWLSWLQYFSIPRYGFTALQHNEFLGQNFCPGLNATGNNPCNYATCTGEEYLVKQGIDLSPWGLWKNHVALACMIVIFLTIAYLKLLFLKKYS
How it was run: (§1)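 Pheophorbide A accumulation assay in ABCG2-transfected MDCK II BCRP cells. Ko143 at 10 µM set 100% and no compound set 0%. Screening was at 10 µM; compounds reaching >20% (+SEM) got IC50 curves constrained to the Ko143 maximum at 10 µM. Values are reported as mean ± SEM.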

[2] = molecular target: T2, Broad substrate specificity ATP-binding cassette transporter ABCG2 (Homo sapiens, UniProt Q9UNQ0); assay: Inhibition of ABCG2 (unknown origin) expressed in MDCK2 cells co-expressing BCRP (unknown origin) assessed as effect on pheophorbide A accumulation pre-incubated for 20 mins followed by pheophorbide A addition and measured after 120 mins by flow cytometric analysis; how it was run: as §1
T2 sequence (Q9UNQ0 whole entry): T1 sequence (Q9UNQ0 whole entry)

[3] = molecular target: ABCB1 (P-gp) (Homo sapiens, UniProt P08183); assay: Inhibition of ABCB1 in human A2780/ADR cells at 10 uM preincubated for 30 mins followed by calcein AM addition and measured at 60 secs time interval by fluorescence assay relative to cyclosporine A; conditions: probe calcein AM
ABCB1 (P-gp), sequence (P08183 whole entry): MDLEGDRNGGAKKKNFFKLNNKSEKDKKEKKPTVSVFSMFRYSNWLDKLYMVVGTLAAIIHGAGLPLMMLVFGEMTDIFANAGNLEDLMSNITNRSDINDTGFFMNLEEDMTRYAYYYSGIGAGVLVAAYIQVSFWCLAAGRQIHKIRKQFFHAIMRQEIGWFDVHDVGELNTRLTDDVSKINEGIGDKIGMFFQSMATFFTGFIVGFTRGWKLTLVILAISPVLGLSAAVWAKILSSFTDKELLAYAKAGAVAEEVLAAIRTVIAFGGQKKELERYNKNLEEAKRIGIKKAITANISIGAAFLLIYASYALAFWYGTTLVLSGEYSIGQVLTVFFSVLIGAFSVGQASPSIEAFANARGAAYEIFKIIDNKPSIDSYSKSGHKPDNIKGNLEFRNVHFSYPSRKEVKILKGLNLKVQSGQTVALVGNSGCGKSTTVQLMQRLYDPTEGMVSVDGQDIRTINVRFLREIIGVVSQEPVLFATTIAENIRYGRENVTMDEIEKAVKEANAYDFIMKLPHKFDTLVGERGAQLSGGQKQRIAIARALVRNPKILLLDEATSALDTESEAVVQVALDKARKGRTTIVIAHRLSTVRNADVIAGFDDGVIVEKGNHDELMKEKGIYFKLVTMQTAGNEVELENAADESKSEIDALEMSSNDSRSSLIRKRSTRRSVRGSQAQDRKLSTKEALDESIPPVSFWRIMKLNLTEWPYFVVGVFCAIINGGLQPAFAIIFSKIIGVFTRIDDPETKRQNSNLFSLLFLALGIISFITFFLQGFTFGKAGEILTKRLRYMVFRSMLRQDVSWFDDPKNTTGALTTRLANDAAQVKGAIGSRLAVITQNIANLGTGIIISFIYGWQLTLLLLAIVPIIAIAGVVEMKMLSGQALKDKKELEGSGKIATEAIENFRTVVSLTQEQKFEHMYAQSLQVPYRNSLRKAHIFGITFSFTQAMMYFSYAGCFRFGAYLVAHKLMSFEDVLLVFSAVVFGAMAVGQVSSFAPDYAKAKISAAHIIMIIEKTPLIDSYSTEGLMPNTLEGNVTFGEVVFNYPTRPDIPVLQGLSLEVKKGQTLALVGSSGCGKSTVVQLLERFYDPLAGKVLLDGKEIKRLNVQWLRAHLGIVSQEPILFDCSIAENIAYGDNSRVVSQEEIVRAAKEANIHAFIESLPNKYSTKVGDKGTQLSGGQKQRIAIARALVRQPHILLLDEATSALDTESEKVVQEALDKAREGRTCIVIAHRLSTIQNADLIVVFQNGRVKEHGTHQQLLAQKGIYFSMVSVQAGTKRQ

[4] = molecular target: ATP-dependent translocase ABCB1 (Homo sapiens, UniProt P08183); assay: Inhibition of ABCB1 in human A2780/ADR cells preincubated for 30 mins followed by calcein AM addition and measured at 60 secs time interval by fluorescence assay
ATP-dependent translocase ABCB1, sequence (P08183 whole entry): as above

[5] = molecular target: ABCC1 (MRP1) (Homo sapiens, UniProt P33527); assay: Inhibition of ABCC1 in human H69AR cells at 10 uM preincubated for 30 mins followed by calcein-AM addition measured at 60 secs time interval by fluorescence assay relative to control; conditions: probe calcein-AM
ABCC1 (MRP1), sequence (P33527 whole entry): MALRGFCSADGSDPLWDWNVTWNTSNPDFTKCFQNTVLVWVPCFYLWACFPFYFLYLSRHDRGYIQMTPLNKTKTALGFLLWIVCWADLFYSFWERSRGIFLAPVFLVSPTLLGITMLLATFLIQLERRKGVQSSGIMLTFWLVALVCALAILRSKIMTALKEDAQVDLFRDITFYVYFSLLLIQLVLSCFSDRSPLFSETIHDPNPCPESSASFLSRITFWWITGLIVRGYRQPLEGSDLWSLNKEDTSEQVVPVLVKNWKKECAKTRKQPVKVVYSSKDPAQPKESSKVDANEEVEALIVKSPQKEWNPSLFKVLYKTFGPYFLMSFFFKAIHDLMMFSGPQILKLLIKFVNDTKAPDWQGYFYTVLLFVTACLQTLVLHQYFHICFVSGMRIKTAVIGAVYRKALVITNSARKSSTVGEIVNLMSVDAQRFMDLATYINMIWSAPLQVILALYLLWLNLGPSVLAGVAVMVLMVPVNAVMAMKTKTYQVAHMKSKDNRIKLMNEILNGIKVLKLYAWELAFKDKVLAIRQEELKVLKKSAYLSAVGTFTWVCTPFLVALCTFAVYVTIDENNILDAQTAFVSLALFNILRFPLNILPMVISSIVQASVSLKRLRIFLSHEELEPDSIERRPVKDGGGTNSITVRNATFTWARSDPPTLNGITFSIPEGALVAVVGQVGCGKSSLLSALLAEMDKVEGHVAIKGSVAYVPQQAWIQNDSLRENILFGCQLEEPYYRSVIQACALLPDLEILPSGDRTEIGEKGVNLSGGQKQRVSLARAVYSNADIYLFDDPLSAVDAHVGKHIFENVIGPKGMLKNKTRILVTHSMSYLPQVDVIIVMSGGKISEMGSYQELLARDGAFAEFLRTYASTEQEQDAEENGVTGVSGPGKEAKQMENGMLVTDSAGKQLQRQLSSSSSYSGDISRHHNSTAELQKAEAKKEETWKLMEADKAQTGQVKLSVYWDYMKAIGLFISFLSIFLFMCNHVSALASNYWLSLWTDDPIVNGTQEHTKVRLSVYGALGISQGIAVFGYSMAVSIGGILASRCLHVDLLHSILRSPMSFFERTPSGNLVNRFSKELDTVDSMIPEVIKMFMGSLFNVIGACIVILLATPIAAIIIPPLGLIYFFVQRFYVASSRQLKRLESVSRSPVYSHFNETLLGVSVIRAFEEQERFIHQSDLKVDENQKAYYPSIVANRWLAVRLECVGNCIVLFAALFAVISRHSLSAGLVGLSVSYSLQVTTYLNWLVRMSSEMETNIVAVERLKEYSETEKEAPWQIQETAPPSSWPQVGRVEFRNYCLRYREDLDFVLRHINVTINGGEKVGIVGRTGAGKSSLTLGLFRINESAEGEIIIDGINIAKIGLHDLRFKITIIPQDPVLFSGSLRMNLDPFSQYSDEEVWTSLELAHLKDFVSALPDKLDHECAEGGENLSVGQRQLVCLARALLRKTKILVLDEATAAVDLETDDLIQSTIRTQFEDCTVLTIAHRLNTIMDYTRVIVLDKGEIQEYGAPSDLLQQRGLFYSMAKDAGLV
How it was run: (§2)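 Calcein AM accumulation assay in H69AR small-cell lung cancer cells, which express only ABCC1. Inhibited efflux lets calcein AM build up intracellularly, where esterases cleave it to fluorescent calcein. The screen used 10 µM, scaled to a standard ABCC1 inhibitor at 10 µM as 100%. Hits reaching ≥20% inhibition (+SEM) went on to IC50 curves, constrained to that 100% maximum. Values are means of ≥3 independent experiments in duplicate ± SEM.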

[6] = molecular target: T3, Multidrug resistance-associated protein 1 (Homo sapiens, UniProt P33527); assay: Inhibition of ABCC1 in human H69AR cells preincubated for 30 mins followed by calcein-AM addition measured at 60 secs time interval by fluorescence assay; how it was run: as §2
T3 sequence (P33527 whole entry): as above

[7] = molecular target: T3, Multidrug resistance-associated protein 1; assay: Inhibition of MRP1 in human COR-L23/R cells assessed reduction in tritiated daunomycin efflux incubated for 2 hrs by radioactivity-based assay

| SMILES | inhibition at 2 h, 10 µM [1] | pIC50 [2] | inhibition at 1 min, 10 µM [3] | pIC50 [4] | inhibition at 1 min, 10 µM [5] | pIC50 [6] | pIC50 [7] |
| --- | --- | --- | --- | --- | --- | --- | --- |
| O=C(c1ccc2c(c1)OCCO2)C1CCN(C(=O)c2ccc(-n3cccn3)cc2)CC1 | ≥ 20% | 4.98 | – | – | – | – | – |
| O=C(CSc1nnc(-c2ccc(F)cc2)o1)N1CCN(Cc2ccc3c(c2)CCO3)CC1 | ≥ 20% | 4.84 | ≥ 20% | 4.51 | – | – | – |
| Fc1ccccc1N1CCN(Cc2csc(-c3ccc4c(c3)OCO4)n2)CC1 | ≥ 20% | 4.95 | ≥ 20% | 4.81 | – | – | – |
| O=C(c1cc(-c2cccnc2)nc2ccccc12)N1CCN(Cc2cccs2)CC1 | ≥ 20% | 4.80 | ≥ 20% | 4.56 | ≥ 20% | 4.41 | – |
| N#Cc1ccc(CN2CCN(C(=O)c3cn(Cc4ccccc4)nc3-c3cccnc3)CC2)cc1 | ≥ 20% | 4.81 | – | – | – | – | – |
| Cc1ccccc1-n1c(SCC(=O)N2CCN(Cc3ccccc3)CC2)nnc1-c1cccnc1 | – | – | ≥ 20% | 4.81 | – | – | – |
| Cc1nc2cc(NC(=O)C3CCCN(c4cc(-n5cccn5)ncn4)C3)ccc2s1 (stereo not drawn) | ≥ 20% | 5.86 | ≥ 20% | 5.32 | ≥ 20% | 4.64 | – |
| Cc1ccccc1-n1nnnc1SCC(=O)N1CCN(Cc2ccccc2)CC1 | – | – | ≥ 20% | 4.58 | – | – | – |
| Cc1cc(C)c2c(n1)sc1c(N3CCN(Cc4ccccc4Cl)CC3)ncnc12 | ≥ 20% | 5.06 | ≥ 20% | 5.55 | – | – | – |
| CCCc1cc(N2CCN(CCOc3cccc4ccccc34)CC2)n2nc3nc(C)cc(C)c3c2n1 | ≥ 20% | 4.93 | ≥ 20% | 4.84 | – | – | – |
| C[C@@]1(C(=O)Nc2ccc(F)nc2)CCCN1c1nc(Nc2cc(C3CC3)n[nH]2)c2cccn2n1 [BMS-754807] | ≥ 20% | 4.99 | ≥ 20% | 4.75 | ≥ 20% | 4.44 | – |
| CCOC(=O)Cn1c2cccc(C(N)=O)c2c2ncnc(N3CCN(CCc4ccc(F)c(F)c4)CC3)c21 | – | – | – | – | – | – | 6.91 |
